Experimental data from different studies.
Lines come from different studies, so protocols differ.
Cell line: HCT-15
Observed: cell growth or viability

SMILES	assay	conditions	measurement	result
Cc1c(C)n(-c2c(C(C)C)cccc2C(C)C)c(=[Se])n1-c1c(C(C)C)cccc1C(C)C	MTT	72 h	IC50	16200 nM
COc1ccc(C(=O)/C=C/c2cccc(Cl)c2Cl)cc1S(N)(=O)=O	SRB	48 h	GI50	1300 nM
O=C(O)CCCc1ccccc1	MTT	72 h	IC50	> 50000 nM
COc1ccc(C(=O)/C=C/c2ccc3c(c2)OCCO3)cc1S(N)(=O)=O	SRB	10 µM	inhibition	58%
CC(C)c1cccc(C(C)C)c1-n1ccn(-c2c(C(C)C)cccc2C(C)C)c1=[Se]	MTT	72 h	IC50	14800 nM
COc1cccc2c1C(=O)c1c(O)c3c(c(O)c1C2=O)C[C@@](O)(C(=O)CO)C[C@@H]3O[C@H]1C[C@H](N)[C@H](O)[C@H](C)O1	MTT	24 h	IC50	6600 nM
[Se]=c1n(C23CC4CC(CC(C4)C2)C3)ccn1C12CC3CC(CC(C3)C1)C2	MTT	72 h	IC50	8300 nM
CC(C)[C@H](N)c1nc2cc(-c3ccncc3F)sc2c(=O)[nH]1	MTT		IC50	301 nM
COc1cccc(Oc2ccccc2NC(=O)CNC(=O)c2cccc3ccccc23)c1	SRB	48 h	GI50	129 nM
S=C([S][Au-][P+](CCCCCC[P+]([Au-][S]C(=S)n1cccn1)(c1ccccc1)c1ccccc1)(c1ccccc1)c1ccccc1)n1cccn1			GI50	2880 nM
CC(C)C[C@H](NC(=O)[C@H](Cc1ccccc1)NC(=O)c1cnccn1)B(O)O	ATP luminescence		IC50	9.6 nM
Cc1cc(C)n(C(=S)[S][Au][PH](CCCCCC[PH]([Au][S]C(=S)n2nc(C)cc2C)(c2ccccc2)c2ccccc2)(c2ccccc2)c2ccccc2)n1			GI50	1120 nM
COc1cc(Nc2nccc(-c3cnn4nc(OC)ccc34)n2)cc(C(F)(F)F)c1	ATP luminescence		IC50	360 nM
